Laboratory results taken from publication PMC4770456 (Food chemistry, 2016).
pEC50, pIC50: −log10 of the molar value. Read-outs that look alike come from different tables or passages of the source.

Experiments:
K-Ras = K-Ras (Homo sapiens, UniProt P01116); experiment: K-Ras inhibitory assay; assay type: cell-based; conditions: for K-Ras (HT-29) IC50: HT-29 cells, EGF 5 ng/ml
Method in brief: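 HT-29 cells in RPMI-1640 with penicillin/streptomycin were exposed to test compound for 3 h at 37°C, 5% CO2. They were then PBS-washed, stimulated with EGF (5 ng/ml, 2 min) and lysed with protease inhibitor. Protein was quantified, and Ras GTPase chemiluminescent ELISA used anti-K-Ras (1:5000, 1 h, room temperature) with HRP secondary and a luminescence read-out. IC50 from triplicate measurements.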

PARP-1 = PARP-1 (Homo sapiens, UniProt P09874); experiment: PARP-1 inhibitory assay; assay type: biochemical
Method in brief: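 Wells were histone-coated overnight at 4°C, blocked, then given activated DNA in PARP-1 and assay buffers. Test compound, diluted in 10% DMSO, was added before PARP-1 enzyme, followed by 1 h at 20°C. After washing, streptavidin-HRP was added (30 min, 20°C), then chemiluminescent substrate, with luminescence read at 410 nm. IC50 from triplicate measurements.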

HT-29 cells = experiment: SRB cytotoxicity assay; assay type: cell-based, human; conditions: for pEC50: read-out: Cytotoxicity EC50
NF-κB p65 = NF-κB p65 (Homo sapiens, UniProt Q04206); experiment: NF-κB p65 inhibitory assay; assay type: cell-based
[1] = read-out: PARP-1 IC50, enzyme assay
[2] = read-out: Cytotoxicity (HT-29) IC50, HT-29 cells, 72 h, SRB

NF-κB p65, sequence (Q04206 whole entry): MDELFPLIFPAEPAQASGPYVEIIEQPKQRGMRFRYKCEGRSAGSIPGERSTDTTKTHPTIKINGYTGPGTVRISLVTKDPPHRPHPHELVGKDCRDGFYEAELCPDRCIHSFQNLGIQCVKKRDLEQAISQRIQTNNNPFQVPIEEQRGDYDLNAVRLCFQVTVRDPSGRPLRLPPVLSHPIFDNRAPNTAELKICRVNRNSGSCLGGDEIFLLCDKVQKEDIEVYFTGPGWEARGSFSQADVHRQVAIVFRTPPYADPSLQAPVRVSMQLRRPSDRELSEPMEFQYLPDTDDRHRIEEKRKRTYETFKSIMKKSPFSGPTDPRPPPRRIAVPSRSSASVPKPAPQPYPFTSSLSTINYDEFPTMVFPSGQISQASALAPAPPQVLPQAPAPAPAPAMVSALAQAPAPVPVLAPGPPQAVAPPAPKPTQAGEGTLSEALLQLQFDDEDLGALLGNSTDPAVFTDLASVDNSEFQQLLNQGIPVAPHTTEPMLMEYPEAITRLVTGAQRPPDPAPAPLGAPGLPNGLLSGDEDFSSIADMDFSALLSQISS
PARP-1, sequence (P09874 whole entry): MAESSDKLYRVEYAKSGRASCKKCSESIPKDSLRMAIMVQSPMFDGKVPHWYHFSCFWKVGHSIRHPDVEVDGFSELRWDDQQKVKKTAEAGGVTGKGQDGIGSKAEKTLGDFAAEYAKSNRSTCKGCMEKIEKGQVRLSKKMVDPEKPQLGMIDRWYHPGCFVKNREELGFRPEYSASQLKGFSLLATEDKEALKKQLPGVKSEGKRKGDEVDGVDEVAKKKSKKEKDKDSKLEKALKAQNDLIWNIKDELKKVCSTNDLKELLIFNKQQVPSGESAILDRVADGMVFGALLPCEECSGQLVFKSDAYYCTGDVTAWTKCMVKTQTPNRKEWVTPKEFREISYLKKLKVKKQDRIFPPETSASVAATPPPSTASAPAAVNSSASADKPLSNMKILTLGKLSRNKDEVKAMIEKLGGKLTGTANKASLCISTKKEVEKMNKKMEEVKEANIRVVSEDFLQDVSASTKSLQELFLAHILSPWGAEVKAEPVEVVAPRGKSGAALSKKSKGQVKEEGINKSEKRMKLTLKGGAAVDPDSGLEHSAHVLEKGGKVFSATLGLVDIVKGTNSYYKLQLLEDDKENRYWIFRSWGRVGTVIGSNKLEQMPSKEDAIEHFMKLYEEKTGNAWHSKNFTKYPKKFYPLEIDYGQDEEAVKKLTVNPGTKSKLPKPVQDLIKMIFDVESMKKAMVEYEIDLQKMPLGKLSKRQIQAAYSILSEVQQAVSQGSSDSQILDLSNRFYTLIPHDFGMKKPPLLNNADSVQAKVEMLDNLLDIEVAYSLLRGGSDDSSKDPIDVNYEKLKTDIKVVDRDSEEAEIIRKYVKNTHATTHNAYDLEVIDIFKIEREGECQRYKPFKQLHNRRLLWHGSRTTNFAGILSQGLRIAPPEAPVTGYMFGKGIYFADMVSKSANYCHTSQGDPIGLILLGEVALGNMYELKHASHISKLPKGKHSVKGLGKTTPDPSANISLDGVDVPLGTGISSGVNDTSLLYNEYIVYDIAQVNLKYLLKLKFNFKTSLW
K-Ras, sequence (P01116 1-188 isoform P01116-2): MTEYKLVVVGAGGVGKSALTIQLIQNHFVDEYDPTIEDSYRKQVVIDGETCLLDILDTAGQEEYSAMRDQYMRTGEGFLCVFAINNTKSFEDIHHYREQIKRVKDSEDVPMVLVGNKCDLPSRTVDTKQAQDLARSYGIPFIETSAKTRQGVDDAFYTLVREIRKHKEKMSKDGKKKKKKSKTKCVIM

SMILES: C=CCc1cc(OC)c(OC(C)C(OC(C)=O)c2ccc(OC)c(OC)c2)c(OC)c1 (stereo not drawn) [Compound 2, benzenemethanol, α-[(1, R)-1-[2,6-dimethoxy-4-(2-propen-1-yl)phenoxy]ethyl]-3,4-dimethoxy-1-acetate]
- K-Ras (HT-29) IC50 (K-Ras): Not active
- pIC50 (PARP-1; [1]): 9.00

SMILES: C=CCc1cc(OC)c(OC(C)C(OC(C)=O)c2ccc3c(c2)OCO3)c(OC)c1 (stereo not drawn) [Compound 4, 1,3-benzodioxole-5-methanol,α-[1-[2,6-dimethoxy-4-(2-propenyl)phenoxy]ethyl]-acetate]
- pIC50 (HT-29 cells; [2]): 7.62
- pEC50 (HT-29 cells; HT-29 cells, 72 h, SRB): 7.62
- K-Ras (HT-29) IC50 (K-Ras): Not active
- pIC50 (NF-κB p65; read-out: NF-κB (HeLa) IC50, p65, HeLa cells, TNFα): 8.47

SMILES: CC=Cc1cc(OC)cc(C(C)C(O)c2cc(OC)c(OC)c(OC)c2)c1 (centres unmarked) [Compound 1]
- pIC50 (K-Ras): 4.98
- NF-κB inhibitory activity (in words) (NF-κB p65; HeLa cells): no NF-κB inhibitory activity
- NF-κB (HeLa) IC50 (NF-κB p65; p65, HeLa cells, TNFα): Not active
- pIC50 (PARP-1): 5.52

SMILES: C/C=C/c1cc(OC)c2c(c1)C(C)C(c1cc(OC)c(OC)c(OC)c1)O2 (centres unmarked) [Compound 5, benzofuran, 2,3-dihydro-7-methoxy-3-methyl-5-(1E)-1-yl-2-(3,4,5-trimethoxyphenyl)]
- pIC50 (HT-29 cells; [2]): 8.52
- pEC50 (HT-29 cells; HT-29 cells, 72 h, SRB): 8.52
- K-Ras (HT-29) IC50 (K-Ras): Not active
- NF-κB (HeLa) IC50 (NF-κB p65; p65, HeLa cells, TNFα): Not active
- pIC50 (PARP-1; [1]): 5.51

SMILES: CC(=O)O[C@H]1C(=O)[C@@]2(C)[C@H]([C@H](OC(=O)c3ccccc3)[C@]3(O)C[C@H](OC(=O)[C@H](O)[C@@H](NC(=O)c4ccccc4)c4ccccc4)C(C)=C1C3(C)C)[C@]1(OC(C)=O)CO[C@@H]1C[C@@H]2O [paclitaxel, reference compound]
- pEC50 (HT-29 cells; Homo sapiens, HT-29, 72 h): 9.30
- pIC50 (HT-29 cells; Homo sapiens, HT-29, read-out: Cytotoxicity (HT-29) IC50): 9.30
